Assay results as given in ChEMBL document CHEMBL1139230, “New beta-alanine derivatives are orally available glucagon receptor antagonists” (J Med Chem, 2007).
pIC50: −log10 of the molar value. The source made the active and inactive calls. The rule behind the calls is not given here.

How the values were obtained:
[1] = biological target: Glucagon receptor (Homo sapiens, UniProt P47871); assay: Inhibition of human cloned glucagon receptor expressed in BHK cells; assay type: cell-based
In short: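 Binding performed on plasma membranes from BHK cells expressing the cloned human glucagon receptor; IC50 values determined.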

[2] = tested on: Liver microsomes; assay: Metabolic turnover in rat liver microsomes at 10 uM; assay type: ADME, Microsome
In short: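 Metabolic rate estimated by incubating compounds with rat liver microsomes, used to rank metabolic stability.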

[3] = Bioavailability in orally dosed dog; assay type: ADME, organism-based, Canis lupus familiaris; conditions: in vivo, po
In short: (§1)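 Dogs dosed orally and intravenously; oral availability and half-life after iv dosing determined.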

[4] = Metabolic stability in iv dosed dog; assay type: ADME, organism-based, Canis lupus familiaris; conditions: in vivo; in short: as §1
[5] = biological target: Glucagon receptor (Rattus norvegicus, UniProt P30082); assay: Inhibition of rat glucagon receptor
Chain of Glucagon receptor (Rattus norvegicus, UniProt P30082) (P30082 whole entry): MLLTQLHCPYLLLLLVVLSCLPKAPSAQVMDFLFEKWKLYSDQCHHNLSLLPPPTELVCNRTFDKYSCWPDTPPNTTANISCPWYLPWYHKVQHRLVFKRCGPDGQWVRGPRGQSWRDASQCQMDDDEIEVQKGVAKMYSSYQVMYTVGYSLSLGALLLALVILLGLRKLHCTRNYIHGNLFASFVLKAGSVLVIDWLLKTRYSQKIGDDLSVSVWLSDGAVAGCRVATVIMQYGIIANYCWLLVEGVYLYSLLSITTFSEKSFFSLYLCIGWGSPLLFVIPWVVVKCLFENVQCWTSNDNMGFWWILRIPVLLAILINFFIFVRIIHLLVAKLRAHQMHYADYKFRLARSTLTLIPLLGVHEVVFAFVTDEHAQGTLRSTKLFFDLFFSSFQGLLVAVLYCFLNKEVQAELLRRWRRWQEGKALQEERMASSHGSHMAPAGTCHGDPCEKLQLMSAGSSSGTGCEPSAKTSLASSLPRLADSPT

[6] = tested on: Rattus norvegicus; assay: Reduction of blood glucose level in glucagon-challenged iv dosed Sprague-dawley rat at > 3 mg/kg; assay type: functional, organism-based; parameters: dose 3 mg/kg
In short: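 Anesthetized rats received the compound intravenously across a range of doses 5 min before a 3 µg/kg glucagon load. The rise in blood glucose was followed.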

[7] = biological target: Glucagon-like peptide 1 receptor (Homo sapiens, UniProt P43220); assay: Inhibition of GLP1 receptor
Chain of Glucagon-like peptide 1 receptor (P43220 whole entry): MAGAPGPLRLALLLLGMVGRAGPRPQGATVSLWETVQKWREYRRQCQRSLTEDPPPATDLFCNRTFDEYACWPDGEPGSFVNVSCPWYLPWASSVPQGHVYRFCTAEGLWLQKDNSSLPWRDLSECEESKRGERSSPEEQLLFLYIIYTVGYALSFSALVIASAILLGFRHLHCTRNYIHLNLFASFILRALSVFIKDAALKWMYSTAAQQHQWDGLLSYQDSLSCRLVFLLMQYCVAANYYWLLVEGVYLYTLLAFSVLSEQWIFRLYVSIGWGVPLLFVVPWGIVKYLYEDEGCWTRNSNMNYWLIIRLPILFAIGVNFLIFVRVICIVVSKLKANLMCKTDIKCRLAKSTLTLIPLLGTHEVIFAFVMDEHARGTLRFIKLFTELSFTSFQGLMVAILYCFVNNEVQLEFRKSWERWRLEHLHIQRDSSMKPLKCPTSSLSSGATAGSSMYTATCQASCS

[8] = species on record: Homo sapiens; assay: Selectivity for glucagon receptor over GLP1 receptor
[9] = Bioavailability in rat at 4 mg/kg, po; assay type: ADME, organism-based; conditions: in vivo
In short: (§2)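 Rats given the compound at 4 mg/kg orally and 2 mg/kg intravenously. Plasma profiles yielded Cmax, Tmax, AUC, oral availability (F) and plasma half-life; half-life was taken from the iv dose.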

[10] = Metabolic stability in rat at 2 mg/kg, iv; assay type: ADME, organism-based; parameters: dose 2 mg/kg, route intravenous; conditions: in vivo; in short: as §2
[11] = tested on: Rattus norvegicus; assay: AUC in rat at 4 mg/kg, po and 2 mg/kg, iv; assay type: ADME, organism-based, Plasma; conditions: in vivo; in short: as §2
[12] = Cmax in rat at 4 mg/kg, po and 2 mg/kg, iv; assay type: ADME, organism-based; conditions: in vivo; in short: as §2
[13] = Tmax in rat at 4 mg/kg, po and 2 mg/kg, iv; assay type: ADME, organism-based; conditions: in vivo; in short: as §2
[14] = tested on: Rattus norvegicus; assay: Reduction of blood glucose level in glucagon-challenged iv dosed Sprague-Dawley rat; assay type: functional, organism-based
In short: (§3)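 Rats were anesthetized and given the compound intravenously over a range of doses, 5 min before an exogenous glucagon load of 3 µg/kg. The read-out was the glucagon-stimulated rise in blood glucose.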

[15] = tested on: Mus musculus; assay: Reduction of blood glucose level in Umea ob/ob mouse at 100 mg/kg, po after 24 hrs; assay type: functional
In short: (§4)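 ob/ob mice (n = 6 per group), vehicle or compound at 100 mg/kg po. Blood glucose was measured before dosing and again at 2, 4, 6 and 24 h; the change from the predose value was reported.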

[16] = tested on: Mus musculus; assay: Reduction of blood glucose level in Umea ob/ob mouse at 100 mg/kg, po after 6 hrs; assay type: functional; in short: as §4
[17] = tested on: Mus musculus; assay: Reduction of blood glucose level in Umea ob/ob mouse at 100 mg/kg, po after 4 hrs; assay type: functional; in short: as §4
[18] = tested on: Mus musculus; assay: Reduction of blood glucose level in Umea ob/ob mouse at 100 mg/kg, po after 2 hrs; assay type: functional; in short: as §4
[19] = tested on: Mus musculus; assay: Reduction in cumulative food intake in Umea ob/ob mouse at 100 mg/kg, po; assay type: functional
In short: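 ob/ob mice given vehicle or compound at 100 mg/kg po; cumulative food intake per mouse recorded from 6 to 24 h postdose.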

[20] = tested on: Mus musculus; assay: Blood glucose level in Umea ob/ob mouse at 100 mg/kg, po
[21] = tested on: Rattus norvegicus; assay: Reduction of blood glucose level in glucagon-challenged iv dosed Sprague-Dawley rat at 3 mg/kg; assay type: functional, organism-based; parameters: dose 3 mg/kg; in short: as §3

Chain of Glucagon receptor (Homo sapiens, UniProt P47871) (P47871 whole entry): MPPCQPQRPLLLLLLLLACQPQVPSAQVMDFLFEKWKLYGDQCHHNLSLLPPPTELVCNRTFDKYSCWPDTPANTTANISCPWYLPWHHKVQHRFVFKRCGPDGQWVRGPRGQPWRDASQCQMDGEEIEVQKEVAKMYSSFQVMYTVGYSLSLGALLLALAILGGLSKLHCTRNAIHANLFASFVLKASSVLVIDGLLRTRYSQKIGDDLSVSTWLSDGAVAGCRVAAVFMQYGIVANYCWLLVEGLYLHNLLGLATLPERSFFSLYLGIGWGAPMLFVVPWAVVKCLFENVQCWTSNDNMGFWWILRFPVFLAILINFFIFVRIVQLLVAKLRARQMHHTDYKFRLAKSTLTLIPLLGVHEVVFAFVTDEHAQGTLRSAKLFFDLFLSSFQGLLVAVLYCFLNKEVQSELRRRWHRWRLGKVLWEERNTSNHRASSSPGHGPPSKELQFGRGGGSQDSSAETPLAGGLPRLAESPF

With CC(C)(C)C1CCC(N(Cc2ccc(C(=O)NCC(=O)O)cc2)C(=O)Nc2ccc(OC(F)(F)F)cc2)CC1 (centres undefined) the pIC50 [1] was 5.77.

CC(C)(C)[C@H]1CC[C@H](N(Cc2ccc(C(=O)NCCC(=O)O)cc2)C(=O)Nc2ccc(Cl)c(Cl)c2)CC1 showed an Activity [2] of 232 pmol/min.

In the case of CC(C)(C)C1CCC(N(Cc2ccc(C(=O)NCC(=O)NO)cc2)C(=O)Nc2ccc(OC(F)(F)F)cc2)CC1 (centres undefined), the pIC50 [1] was 5.53.

In the case of COC1CCC(N(Cc2ccc(C(=O)NCCC(=O)O)cc2)C(=O)Nc2ccc(OC(F)(F)F)cc2)CC1 (centres undefined), the pIC50 [1] was under 5.00.

For O=C(O)CCNC(=O)c1ccc(CN(C(=O)Nc2cc(Cl)cc(Cl)c2)c2ccc(C3=CCCCC3)cc2)cc1, the bioavailability [3] was 65%, the half-life [4] was 92 min and the pIC50 [5] was 6.91. For the same molecule, the Activity [6] was “Active”, the pIC50 [1] was 7.57 and the pIC50 [7] was 5.31. The Selectivity ratio [8] was 180, the bioavailability [9] was 69% and the half-life [10] was 82 min. It also gave an AUC [11] of 2970 ng·h/mL, a Cmax [12] of 275 ng/mL and a Tmax [13] of 1 h. The Activity [14] was “Dose-dependent effect”, the Activity [15] was 1.8 mM and the Activity [16] was 9.5 mM. It also gave an Activity [17] of 8.4 mM, an Activity [18] of 6.8 mM and an Activity [19] of 8.4 g. It also gave an Activity [20] of 18.3 mM.

For O=C(O)CCNC(=O)c1ccc(CN(CC(c2ccccc2)c2ccccc2)C(=O)c2csc3ccc(Cl)cc23)cc1, the pIC50 [1] was 6.94.

For O=C(O)CCNC(=O)c1ccc(CN(C(=O)Nc2ccc(SC(F)(F)F)cc2)C2Cc3ccccc3C2)cc1, the pIC50 [1] was 6.58.

CC(C)(C)C1CCC(N(Cc2ccc(C(=O)NCCCC(=O)O)cc2)C(=O)Nc2ccc(OC(F)(F)F)cc2)CC1 (centres undefined) gave a pIC50 [1] of under 5.00.

Molecule CCCCC(CC)N(Cc1ccc(C(=O)NCCC(=O)O)cc1)C(=O)Nc1ccc(OC(F)(F)F)cc1 (centres undefined) has a pIC50 [1] of 6.85.

Work on CC(C)(C)C1CCC(N(Cc2ccc(C(=O)NCCC(N)=O)cc2)C(=O)Nc2ccc(OC(F)(F)F)cc2)CC1 (centres undefined) yielded a pIC50 [1] of under 5.00.

For CNC(=O)C1CCC(N(Cc2ccc(C(=O)NCCC(=O)O)cc2)C(=O)Nc2ccc(OC(F)(F)F)cc2)CC1 (centres undefined), the pIC50 [1] was under 5.00.

Work on CC(C)(C)[C@H]1CC[C@H](N(Cc2ccc(C(=O)NCCC(=O)O)cc2)C(=O)Nc2cc(C(F)(F)F)cc(C(F)(F)F)c2)CC1 yielded an Activity [2] of 139 pmol/min.

Work on CCCCc1ccc(NC(=O)N(Cc2ccc(C(=O)NCCC(=O)O)cc2)C2Cc3ccccc3C2)cc1 yielded a pIC50 [1] of 6.75.

In the case of CC(C)(C)[C@H]1CC[C@H](N(Cc2ccc(C(=O)NCCC(=O)O)cc2)C(=O)Nc2ccc(OC(F)(F)F)cc2C#N)CC1, the pIC50 [1] was 7.25 and the Activity [2] was 63 pmol/min.

In the case of CCCC1CCC(N(Cc2ccc(C(=O)NCCC(=O)O)cc2)C(=O)Nc2ccc(OC(F)(F)F)cc2)CC1 (centres undefined), the pIC50 [1] was 6.91.

CC(C)(C)[C@H]1CC[C@H](N(Cc2ccc(C(=O)NCCC(=O)O)cc2)C(=O)Nc2ccc(OC(F)(F)F)cc2)CC1 gave a bioavailability [3] of 10%, a half-life [4] of 101 min and a pIC50 [5] of 7.25. For the same molecule, the pIC50 [1] was 7.26, the pIC50 [7] was 6.00 and the Activity [2] was 100 pmol/min. It also gave a bioavailability [9] of 17%, a half-life [10] of 90 min and an AUC [11] of 217 ng·h/mL. The Cmax [12] was 106 ng/mL, the Tmax [13] was 1 h and the Activity [14] was “Dose-dependent effect”. For the same molecule, the Activity [21] was “Active”.

CC(C)(C)[C@H]1CC[C@H](N(Cc2ccc(C(=O)NCCC(=O)O)cc2)C(=O)Nc2ccc(C#N)cc2)CC1 showed a pIC50 [1] of 5.98.

O=C(O)CCNC(=O)c1ccc(CN(C(=O)Nc2ccc(OC(F)(F)F)cc2)C2CCC(C(=O)NCC3CC3)CC2)cc1 (centres undefined) gave a pIC50 [1] of under 5.00.

CC(C)(C)C1CCC(N(Cc2ccc(C(=O)N3CCCC(C(=O)O)C3)cc2)C(=O)Nc2ccc(OC(F)(F)F)cc2)CC1 (centres undefined) showed a pIC50 [1] of 6.00.

Work on O=C(O)CCNC(=O)c1ccc(CN(C(=O)Nc2ccc(OC(F)(F)F)cc2)C2CCC(C(=O)O)CC2)cc1 (centres undefined) yielded a pIC50 [1] of under 5.00.

For COCCCNC(=O)c1ccc(CN(C(=O)Nc2ccc(OC(F)(F)F)cc2)C2CCC(C(C)(C)C)CC2)cc1 (centres undefined), the pIC50 [1] was under 5.00.

Molecule O=C(O)CCNC(=O)c1ccc(CN(CCC(c2ccccc2)c2ccccc2)C(=O)c2ccc(Cl)nc2)cc1 has a pIC50 [1] of 5.15 and a pIC50 [7] of 4.00.

O=C(O)CCNC(=O)c1ccc(CN(C(=O)Nc2ccc(OC(F)(F)F)cc2)c2ccc(C3CCCCC3)cc2)cc1 gave a pIC50 [1] of 7.21, a bioavailability [9] of 54% and a half-life [10] of 64 min. It also gave an AUC [11] of 1600 ng·h/mL, a Cmax [12] of 316 ng/mL and a Tmax [13] of 4 h.

CC(C)(CC(=O)O)NC(=O)c1ccc(CN(C(=O)Nc2ccc(OC(F)(F)F)cc2)C2CCC(C(C)(C)C)CC2)cc1 (centres undefined) showed a pIC50 [1] of under 5.00.

In the case of CC(C)(C)[C@H]1CC[C@H](N(Cc2ccc(C(=O)NCCC(=O)O)cc2)C(=O)Nc2ccc(C#N)cc2OC(F)(F)F)CC1, the Activity [2] was 130 pmol/min.

In the case of CC(C)c1ccc(NC(=O)N(Cc2ccc(C(=O)NCCC(=O)O)cc2)[C@H]2CC[C@H](C(C)(C)C)CC2)cc1, the pIC50 [1] was 7.46, the Activity [2] was 283 pmol/min and the bioavailability [9] was 2%. It also gave a half-life [10] of 20 min, an AUC [11] of 43.3 ng·h/mL and a Cmax [12] of 40 ng/mL. It also gave a Tmax [13] of 0.25 h.
